# From paper PMC3790647 (Clinical cancer research : an official journal of the …, 2013)
# Marks after values point to notes of the source that are not given here.
# Experiments:
# HDAC enzyme = experiment: Cellular HDAC enzyme activity assay in patient blood cells; type: in vivo, human; details: plasma concentration, 2 hour post-dose on day 1, all dose levels, Hill model
# Method in brief: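 Whole citrate blood (1 ml) was incubated 2 h at 37°C with fluorogenic substrate Boc-K(Ac)-AMC, then erythrocytes were lysed and cells stored at −80°C. Developer reagent lysed cells and released fluorescence from the deacetylated substrate, read by fluorimetry. Untreated control was set as 100% activity and 10 μM trichostatin A as 100% inhibition. Sampling: C1D1 pre-dose, 2, 5, 8, 24 h; C1D5; C4D5.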
# [1] = Plasma pharmacokinetics of resminostat in patients; type: in vivo, human; details: for half-life / AUC / AUC(0-inf) / Tmax / Cmax: human, plasma
# Method in brief: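 Oral capsules (100–800 mg) were taken once daily within 30 min after a light meal with 240 ml water, with a 1 h post-dose fast on PK days. Day 1 blood was drawn pre-dose to 24 h (15 min–10 h series plus 24 h); days 5 and 47, pre-dose to 8 h. Samples (2 ml EDTA) were kept on ice, spun 10 min at 2700 × g at 4°C, and plasma stored at −80°C. Analysis used validated HPLC-MS/MS and non-compartmental (extravascular) analysis, with AUC0-∞, Cmax and t½ log-transformed.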
# [2] = system: rodent and human cancer cell lines; details: large variety of cell lines; ref Investigator’s Brochure, version 5, 2010; cited from earlier work
# HeLa cells = details: ref Investigator’s Brochure, version 5, 2010; cited from earlier work
# histone H4 acetylation = experiment: Histone H4 acetylation in PBMC by Western blotting; type: in vivo, human; details: 800 mg dose level
compound,measurement,setting,value
CN(C)Cc1ccc(S(=O)(=O)n2ccc(/C=C/C(=O)NO)c2)cc1 [resminostat],Resminostat concentration at 50% of HDAC enzyme inhibition,HDAC enzyme,306 ng/mL
same,Change in AUC and Cmax between treatment days 1 and 5,[1]; all studied dose levels,no significant change
same,"Time at which peak plasma concentration Cmax was attained, median value","[1]; day 1, single dosing, all doses",2 h
same,Clearance,"[1]; day 1, single oral administration, 100 mg, N=3, geometric mean (68% range), free-base","80900 (51600, 127000) mL/h"
same,Clearance,"[1]; day 1, single oral administration, 200 mg, N=3, geometric mean (68% range), free-base","53800 (45000, 64300) mL/h"
same,Clearance,"[1]; day 1, single oral administration, 400 mg, N=3, geometric mean (68% range), free-base","52500 (50600, 54400) mL/h"
same,Clearance,"[1]; day 1, single oral administration, 600 mg, N=3, geometric mean (68% range), free-base","41400 (32200, 53300) mL/h"
same,Clearance,"[1]; day 1, single oral administration, 800 mg, N=7, geometric mean (68% range), free-base","37700 (29500, 48200) mL/h"
same,Clearance,"[1]; day 5, multiple oral administration, 100 mg, N=3, geometric mean (68% range), free-base","75100 (51000, 110000) mL/h"
same,Clearance,"[1]; day 5, multiple oral administration, 200 mg, N=3, geometric mean (68% range), free-base","59500 (45500, 77800) mL/h"
same,Clearance,"[1]; day 5, multiple oral administration, 400 mg, N=3, geometric mean (68% range), free-base","49300 (39900, 61000) mL/h"
same,Clearance,"[1]; day 5, multiple oral administration, 600 mg, n = 2, geometric mean (68% range), free-base","31100 (27100, 35600)^b mL/h"
same,Clearance,"[1]; day 5, multiple oral administration, 800 mg, N=6, geometric mean (68% range), free-base","41200 (29900, 56800) mL/h"
same,half-life,"[1]; oral, Terminal plasma elimination half-life, range, day 1, all doses",2.35 to 4.41 h
same,AUC,"[1]; po, 100 mg",1330 ng·h/mL
same,AUC(0-inf),"[1]; po, 100 mg",1240 ng·h/mL
same,Tmax,"[1]; po, 100 mg",2 h
same,Cmax,"[1]; po, 100 mg, day 1, single oral administration, 100 mg, N=3, geometric mean (68% range), free-base",487 ng/mL
same,Cmax,"[1]; po, 100 mg, day 5, multiple oral administration, 100 mg, N=3, geometric mean (68% range), free-base",373 ng/mL
same,half-life,"[1]; po, 100 mg, Half-life, day 1, single oral administration, 100 mg, N=3, geometric mean (68% range), free-base",3.77 h
same,AUC,"[1]; po, 200 mg",3360 ng·h/mL
same,AUC(0-inf),"[1]; po, 200 mg",3720 ng·h/mL
same,Tmax,"[1]; po, 200 mg",2 h
same,Cmax,"[1]; po, 200 mg, day 1, single oral administration, 200 mg, N=3, geometric mean (68% range), free-base",1470 ng/mL
same,Cmax,"[1]; po, 200 mg, day 5, multiple oral administration, 200 mg, N=3, geometric mean (68% range), free-base",1060 ng/mL
same,half-life,"[1]; po, 200 mg, Half-life, day 1, single oral administration, 200 mg, N=3, geometric mean (68% range), free-base",3.12 h
same,AUC,"[1]; po, 400 mg",8110 ng·h/mL
same,AUC(0-inf),"[1]; po, 400 mg",7630 ng·h/mL
same,Tmax,"[1]; po, 400 mg",2.5 h
same,Cmax,"[1]; po, 400 mg, day 1, single oral administration, 400 mg, N=3, geometric mean (68% range), free-base",2160 ng/mL
same,Cmax,"[1]; po, 400 mg, day 5, multiple oral administration, 400 mg, N=3, geometric mean (68% range), free-base",2270 ng/mL
same,half-life,"[1]; po, 400 mg, Half-life, day 1, single oral administration, 400 mg, N=3, geometric mean (68% range), free-base",3.44 h
same,AUC,"[1]; po, 600 mg",19300 ng·h/mL
same,AUC(0-inf),"[1]; po, 600 mg",14500 ng·h/mL
same,Tmax,"[1]; po, 600 mg",2.5 h
same,Cmax,"[1]; po, 600 mg, day 1, single oral administration, 600 mg, N=3, geometric mean (68% range), free-base",4100 ng/mL
same,Cmax,"[1]; po, 600 mg, day 5, multiple oral administration, 600 mg, N=3, geometric mean (68% range), free-base",3000 ng/mL
same,half-life,"[1]; po, 600 mg, Half-life, day 1, single oral administration, 600 mg, N=3, geometric mean (68% range), free-base",2.84 h
same,AUC,"[1]; po, 800 mg",19400 ng·h/mL
same,AUC(0-inf),"[1]; po, 800 mg",21200 ng·h/mL
same,Tmax,"[1]; po, 800 mg",1.75 h
same,Cmax,"[1]; po, 800 mg, day 1, single oral administration, 800 mg, N=7, geometric mean (68% range), free-base",4970 ng/mL
same,Cmax,"[1]; po, 800 mg, day 5, multiple oral administration, 800 mg, N=6, geometric mean (68% range), free-base",4510 ng/mL
same,half-life,"[1]; po, 800 mg, Half-life, day 1, single oral administration, 800 mg, N=7, geometric mean (68% range), free-base",2.81 h
same,Oral bioavailability (judged from plasma exposure),"[1]; patients, oral capsules",good oral bioavailability
same,Concentrations that inhibit proliferation,[2],sub-to-low micromolar
same,Induction of histone H3 hyperacetylation and endogenous p21waf1,HeLa cells,dose-dependent induction
same,Median increase of histone H4 acetylation level,histone H4 acetylation,10 fold
